Reference: ChEMBL document CHEMBL1221398, “Chemical constituents of the deep reef caribbean sponges Plakortis angulospiculatus and Plakortis halichondrioides and their anti-inflammatory activities” (J Nat Prod, 2010)
Activity calls are given as the source filed them. The calls are words filed in the database; no cut-off is given here.

What was measured:
HL-60 [1] = test: Antioxidant activity against PMA-treated human HL60 cells assessed as inhibition of ROS generation
HL-60 [2] = test: Cytotoxicity against human HL60 cells up to 25 ug/mL
RAW264.7 = test: Cytotoxicity against mouse RAW264.7 cells up to 25 ug/mL
[3] = Inhibition of NF-kappaB-mediaated transcription in human SW1353 cells by reporter gene assay; assay type: cell-based
Outline: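 Luciferase reporter gene assay for NF-κB-mediated transcription in SW 1353 cells, with parthenolide as positive control. A luciferase construct carrying SP-1 binding sites served as a control for nonspecific transcription inhibition.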

[4] = Inhibition of LPS-induced NOS activity in mouse RAW264.7 cells; assay type: cell-based
Outline: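 Mouse RAW 264.7 macrophages were stimulated with LPS. iNOS activity was read as the decrease in nitrite production relative to untreated vehicle controls, with L-NMMA as positive control. Compounds were tested up to 25 µg/mL.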

[5] = Homo sapiens, SW1353, read-out: IC50

Row | SMILES | IC50 [3, 5] [µM] | IC50 [4] | IC50 ([4]; read-out: IC50) [µM] | IC50 ([3]; sw1353) | Activity (HL-60 [1]) | Activity (HL-60 [2]) | Activity (RAW264.7)
1 | CC(=O)/C=C(/C)C(=O)/C(C)=C/C(C)=C/C(C)/C=C/c1ccccc1 (centres undefined) |  |  |  |  | inactive | Non-toxic | Non-toxic
2 | CCC1=C[C@@](/C=C/c2ccccc2)(CC)[C@](C)(C(=O)O)[C@H]2C(CC)=C[C@@H](C)[C@H]12 [SPICULOIC ACID B] | 27.2 | Not Active |  |  | inactive | Non-toxic | Non-toxic
3 | CC1=C[C@](C)(/C=C/C=C/c2ccccc2)[C@](C)(C(=O)O)[C@H]2C(C)=C[C@@H](C)[C@H]12 [22,27-DINOR-ZYGGOMPHIC ACID B] | 27.9 |  | 30.4 |  | inactive | Non-toxic | Non-toxic
4 | CC1=C[C@](C)(/C=C(C)/C=C/c2ccccc2)[C@](C)(C(=O)O)[C@H]2C(C)=C[C@@H](C)[C@H]12 [27-NOR-ZYGGOMPHIC ACID B] | 2.28 |  | 18.6 |  | inactive | Non-toxic | Non-toxic
5 | CC(=O)C/C(C)=C/C(C)/C=C/c1ccccc1 (centres undefined) |  |  |  |  | inactive | Non-toxic | Non-toxic
6 | C=C1C(=O)O[C@@H]2C3O[C@]3(C)CC/C=C(\C)CC[C@@H]12 (some centres undefined) | 3.3 |  |  |  | inactive | Non-toxic | Non-toxic
7 | CCC1=C[C@@H](C)[C@@H]2C(C)=C[C@](C)(/C=C(C)/C=C/c3ccccc3)[C@](C)(C(=O)O)[C@@H]12 [ZYGGOMPHIC ACID B] | 25.8 |  | > 64.1 |  | inactive | Non-toxic | Non-toxic

Further lines, with some results ahead:

Row | IC50 [3, 5] [µM] | IC50 [4] | IC50 ([4]; read-out: IC50) [µM] | IC50 ([3]; sw1353) | SMILES | Activity (HL-60 [1]) | Activity (HL-60 [2]) | Activity (RAW264.7)
8 | 25.6 |  | 64.1 |  | CCC(O)/C(C)=C/C(C)C(O)/C(C)=C/C(C)=C/C(C)/C=C/c1ccccc1 (centres undefined) | inactive | Non-toxic | Non-toxic
9 | 0.47 |  | 54.9 |  | CCC1=C[C@@H](C)[C@@H]2C(C)=C[C@@](/C=C/c3ccccc3)(CC)[C@](C)(C(=O)O)[C@@H]12 [24-NOR-SPICULOIC ACID B] | inactive | Non-toxic | Non-toxic
10 |  |  | > 101 |  | CNC(=N)NCCC[C@H](N)C(=O)O [TILARGININE] | inactive | Non-toxic | Non-toxic
11 |  |  | 19.9 | Not Active | CCC1=C[C@@H](C)[C@@H]2C(C)=C[C@](C)(/C=C/C=C/c3ccccc3)[C@](C)(C(=O)O)[C@@H]12 [22-NOR-ZYGGOMPHIC ACID B] | inactive | Non-toxic | Non-toxic
